Lung fibro prol: blocks proliferation of human lung fibroblasts; LL 47 human lung fibroblast viability, ATP luminescence; hits give low values; viability, % at 10 µM; hit rate 1.1% among 85,000;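 active = viability at or below 50% in the single dose screen; inactive = viability above 50%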;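 also: compound exposure lasted 72 h before the ATP readout; 100% = median luminescence of untreated cell-only wells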
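Signal: luminescent ATP detection, CellTiter-Glo; assay system: LL 47 human lung fibroblasts; input: 1,150 cells/well; incubation: overnight cell rest, 72 h compound treatment at 37 °C; measure: % viability versus median cells-only luminescence; medium: IMEM growth medium with 15% fetal bovine serum; dosing: compound addition at 0.1% DMSO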
H69AR growth 86K: growth inhibitors of human H69AR lung tumor cells; viability, % at 10 µM; H69AR lung tumor viability, ATP luminescence, 72 h; hits give low values; AID 598; hit rate 6% among 85,000;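 active = viability at or below 40%; inactive = viability above 40%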;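 also: multidrug resistant small cell line overexpressing MRP-1 efflux transporter; 100% = mean luminescence of untreated control wells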
Cav3 T inh: blocks human Cav3.2 T-type calcium channel; Cav3.2-expressing cells, Fluo-4 calcium fluorescence FDSS; hits give low values; O95180; AID 449739; B-score at 10 µM; hit rate 4% among 100,000;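 active = single-dose well whose peak fluorescence ratio is a statistical outlier from its plate by either plate-standardised score or position-corrected B-score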
PTEN del growth: growth suppressors of cells with PTEN tumor suppressor deletion | HCT116 PTEN-null viability, CellTiter-Glo, 60 h; hits give low values | viability, % at 10 µM | hit rate 1.2% among 140,000 | AID 827;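 active = viability at or below a set limit, 4 SD under the median of all tested compounds, cut at about 3.7% in these data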;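 also: PTEN knockout HCT116 line with beta catenin targeted HCT116 as companion control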
HUVEC prolif 384: blocks proliferation of human endothelial cells | HUVEC proliferation, CellTiter-Glo luminescence, 72 h; hits give low values | viability, % at 10 µM (by protocol) | hit rate 1.1% among 86,000;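 active = viability at or below 30%; inactive = viability above 30%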;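 also: 100% = median luminescence of DMSO-only cell control wells on each plate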
HCT116 bCat-KO: beta-catenin-lacking colon tumor cell growth suppression; HCT116 beta-catenin knockout viability, CellTiter-Glo, 60 h; hits give low values; viability, % at 10 µM; hit rate 1.5% among 140,000; AID 818;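 active = viability at or under a set limit, the compound median less 4 SD, cut at about 6% in these data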;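 also: 0% = Hyamine 1622 control at 20 µM and 100% = untreated cell control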
Starred values were filed as active, the others as inactive. Only some compounds are listed: those with a hit (about 7.1% of all), similar ones and a draw of the others.

For Cc1cc(C)n(-c2nc(NC(C)(C)C)nc(NC(C)(C)C)n2)n1 the results were Cav3 T inh 0.79, PTEN del growth 12 and HCT116 bCat-KO 4.6*.
CCCCN(CCCC)S(=O)(=O)c1ccc(NC(=O)c2cccs2)cc1 was read as Lung fibro prol 88, H69AR growth 86K 26*, Cav3 T inh -0.78, PTEN del growth 7, HUVEC prolif 384 78 and HCT116 bCat-KO 8.
For Cc1ccc2[nH]c3c(N4CCc5ccccc5C4)ncnc3c2c1 the results were Lung fibro prol 74, H69AR growth 86K 61, Cav3 T inh -2.9, PTEN del growth 11, HUVEC prolif 384 52 and HCT116 bCat-KO 7.
Screening Cn1c(Cn2nnc3ccccc32)nnc1SCC(=O)Nc1nccs1 returned PTEN del growth 95 and HCT116 bCat-KO 87.
Screening CCCCN(CCCC)C(=O)CSc1nnc2n(C)c(=O)c3c4c(sc3n12)CCCC4 returned Cav3 T inh -3.7, PTEN del growth 78 and HCT116 bCat-KO 80.
Screening Cc1ccc(-n2c(Cl)c(Cl)nc(Cl)c2=O)cc1 returned PTEN del growth 2.5* and HCT116 bCat-KO 4.9*.
For CC(C)c1ccc(NC(=O)COc2nnc(-c3cccs3)c(-c3cccs3)n2)cc1 the results were Cav3 T inh -5.1*, PTEN del growth 63 and HCT116 bCat-KO 67.
Screening COc1ccc(OC)c(S(=O)(=O)N(C)CC(=O)N2CCN(c3cccc(Cl)c3)CC2)c1 returned Lung fibro prol 93, H69AR growth 86K 78, Cav3 T inh -6.8*, PTEN del growth 89, HUVEC prolif 384 78 and HCT116 bCat-KO 81.
Cc1ccc2[nH]c(=O)c(CN(CCCN3CCOCC3)Cc3nnnn3C3CCCC3)cc2c1 was read as Lung fibro prol 89, H69AR growth 86K 85, Cav3 T inh 0.88, PTEN del growth 92, HUVEC prolif 384 94 and HCT116 bCat-KO 82.
CCOc1cc(/C=C(/C#N)C(=O)Nc2ccc(O)cc2)cc(Br)c1O was read as Cav3 T inh -7.9*, PTEN del growth 19 and HCT116 bCat-KO 18.
O=C(CSc1ccc2nnc(-c3ccc(Cl)cc3)n2n1)N1CCN(c2ccccc2)CC1 was read as Lung fibro prol 106, H69AR growth 86K 81 and HUVEC prolif 384 86.
`CCN(CC)c1cc(C)c2cc(NC(=O)c3ccc(Br)o3)ccc2n1` gave Lung fibro prol 90, H69AR growth 86K 58, Cav3 T inh -0.39, PTEN del growth 9, HUVEC prolif 384 28* and HCT116 bCat-KO 12.
For COc1cc(/C=C/C(=O)N2C(=O)c3cccc(N)c3C2=O)cc(OC)c1OC the results were PTEN del growth 9 and HCT116 bCat-KO 4.5*.
`CCc1ccc(C2CC(=O)N3CN(c4ccccc4)CSC3=C2C#N)cc1` (centres undefined) gave Lung fibro prol 101, H69AR growth 86K 91, Cav3 T inh -2.1, PTEN del growth 93, HUVEC prolif 384 103 and HCT116 bCat-KO 94.
Screening Cc1cc(C)n2nc(CC(=O)NCc3ccccc3Cl)nc2n1 returned PTEN del growth 98 and HCT116 bCat-KO 90.
Screening Cc1ccc(C)c2sc(NC(=O)c3nc4ccccc4s3)nc12 returned PTEN del growth 23 and HCT116 bCat-KO 21.
`Cc1c(Cl)cccc1-c1ccc(/C=N/n2cnnc2)o1` gave Lung fibro prol 92, H69AR growth 86K 90, Cav3 T inh 2.5, PTEN del growth 87, HUVEC prolif 384 27* and HCT116 bCat-KO 90.
Screening COc1cccc(C(=O)NCC(=O)OCc2ccc(F)cc2Cl)c1 returned PTEN del growth 92 and HCT116 bCat-KO 101.
For Cc1cc(Cl)ccc1NC(=S)NCCN1CCOCC1 the results were PTEN del growth 87 and HCT116 bCat-KO 86.
For CCOc1ccc(NCc2cc3c(C(C)(C)C)nn(-c4ccccc4)c3[nH]c2=O)cc1 the results were Cav3 T inh 0.27, PTEN del growth 1.2* and HCT116 bCat-KO 2.3*.
N#C/C(=C/c1ccc(N2CCCCC2)o1)c1cccc(F)c1 was read as Lung fibro prol 82, H69AR growth 86K 41, Cav3 T inh -5.6*, PTEN del growth 76, HUVEC prolif 384 85 and HCT116 bCat-KO 65.
For O=C1OC(/C=C/c2ccc(Cl)cc2)=NC/1=C/c1ccco1 the results were PTEN del growth 86 and HCT116 bCat-KO 101.
`COc1ccc(CN2CCN(c3cc(C)nc4c5c(C)cc(C)nc5nn34)CC2)cc1F` gave Lung fibro prol 77, H69AR growth 86K 68, Cav3 T inh 1.6 and HUVEC prolif 384 69.
Screening COc1ccc(-c2c(C)nn3c(N4CCN(Cc5ccccc5)CC4)cc(C)nc23)cc1OC returned Lung fibro prol 82, H69AR growth 86K 17*, Cav3 T inh 1.7, PTEN del growth 7, HUVEC prolif 384 66 and HCT116 bCat-KO 11.
`CCOC(=O)c1nnc(-c2ccc(C)cc2)nc1Sc1cccc(Cl)c1` gave Lung fibro prol 81, H69AR growth 86K 33*, PTEN del growth 80, HUVEC prolif 384 53 and HCT116 bCat-KO 78.
CCCc1cc(-c2n[nH]c(C)c2-c2ccc(C(=O)OCC)o2)c(O)cc1O was read as Lung fibro prol 73, H69AR growth 86K 48, Cav3 T inh -1.7, PTEN del growth 48, HUVEC prolif 384 67 and HCT116 bCat-KO 55.
CC(=O)O[C@]1(C(C)=O)CC[C@H]2[C@@H]3C[C@H](C)C4=CC(=O)CC[C@]4(C)[C@H]3CC[C@@]21C was read as Lung fibro prol 91, H69AR growth 86K 5.1*, Cav3 T inh -0.28, PTEN del growth 74, HUVEC prolif 384 102 and HCT116 bCat-KO 72.
CC1CC(C)CN(C(=O)CSCC(=O)Nc2nc(-c3cccs3)cs2)C1 (centres undefined) was read as Lung fibro prol 101, H69AR growth 86K 96, PTEN del growth 82, HUVEC prolif 384 90 and HCT116 bCat-KO 84.
Screening Cc1ccc(Nc2nc(N)nc(CN3CCC(C)CC3)n2)c(C)c1 returned Lung fibro prol 94, H69AR growth 86K 33*, Cav3 T inh 0.054, PTEN del growth 86, HUVEC prolif 384 86 and HCT116 bCat-KO 93.
Screening CN(Cc1cn(-c2ccccc2)nc1-c1ccc(Cl)cc1)C(=O)CCC(=O)O returned PTEN del growth 93 and HCT116 bCat-KO 103.
`CCc1ccc2[nH]c3nc(SCC(=O)NNC(=O)c4ccc(C(C)(C)C)cc4)nnc3c2c1` gave Cav3 T inh 0.18, PTEN del growth 38 and HCT116 bCat-KO 52.
